Converted amounts (≈) assume the structure as drawn. The source made the active and inactive calls. No cut-off for these calls is given here.
Columns and labels:
Lipid bilayer [1] = experiment: Binding affinity to zwitterionic tethered bilayer lipid membranes assessed as increase in membrane capacitance changes at 10 uM by electrochemical impedance spectroscopic analysis
In short: (§1)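 Tethered bilayer membranes formed from a mobile phase of 70% diphytanyl-glycero-phosphatidylcholine and 30% diphytanyl-diglyceride ether (3 mM in ethanol), associated for 2 min, then washed with PBS to give zwitterionic membranes. A variant mobile phase gave negatively charged membranes. Conduction and capacitance measured by AC impedance spectroscopy with Lev-Mar fitting. Triplicate.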

Lipid bilayer [2] = experiment: Binding affinity to zwitterionic tethered bilayer lipid membranes assessed as increase in membrane conduction response by electrochemical impedance spectroscopic analysis; in short: as §1
Lipid bilayer [3] = experiment: Binding affinity to zwitterionic tethered bilayer lipid membranes assessed as increase in membrane capacitance changes at 0.1 to 100 uM by electrochemical impedance spectroscopic analysis; in short: as §1
MRC5 [4] = experiment: Cytotoxicity against human MRC5 cells up to 350 uM after 72 hrs by Alamar blue staining-based spectrophotometric analysis; format: cell-based; conditions: mrc5, 72 h
In short: (§2)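 MRC-5 lung fibroblasts grown in MEM with 10% FCS, 37 °C, 5% CO₂. Seeded at 2 × 10⁴ cells/well to confluence, then treated 24 h later for 72 h. Medium replaced with 10% Alamar blue for 6 h and absorbance read. Viability expressed as % of untreated cells and IC50 derived. Triplicate, three independent experiments.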

Lipid bilayer [5] = experiment: Binding affinity to negatively charged tethered bilayer lipid membranes assessed as increase in membrane capacitance changes at 10 uM by electrochemical impedance spectroscopic analysis; in short: as §1
Staphylococcus aureus [6] = experiment: Antimicrobial activity against Staphylococcus aureus SA38 after 18 to 24 hrs by spectrophotometry based broth micro dilution assay; format: functional; conditions: read-out: MIC100
In short: (§3)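 CLSI broth microdilution. Mid-log cells grown in MHB at 37 °C, shaken 120 rpm, washed three times in PBS pH 7.4, diluted in fresh MHB to a final 1–2 × 10⁵ cfu/mL. Two-fold serial dilutions from 250 down to 3.9 µM. Incubated 18–24 h at 37 °C, 120 rpm. A600 read; MIC taken as the lowest concentration giving 100% growth inhibition. Triplicate, three independent experiments.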

Lipid bilayer [7] = experiment: Binding affinity to negatively charged tethered bilayer lipid membranes assessed as increase in membrane capacitance changes at 0.1 to 100 uM by electrochemical impedance spectroscopic analysis; in short: as §1
Lipid bilayer [8] = experiment: Binding affinity to negatively charged tethered bilayer lipid membranes assessed as increase in membrane conduction response at 0.1 to 100 uM by electrochemical impedance spectroscopic analysis; in short: as §1
MRC5 [9] = experiment: Cytotoxicity against human MRC5 cells after 72 hrs by Alamar blue staining-based spectrophotometric analysis; format: cell-based; conditions: for IC50: Homo sapiens, MRC5, 72 h; for Activity: human, mrc5, 72 h; in short: as §2
Pseudomonas aeruginosa = experiment: Antimicrobial activity against Pseudomonas aeruginosa PAO1 after 18 to 24 hrs by spectrophotometry based broth micro dilution assay; format: functional; conditions: read-out: MIC100; in short: as §3
Escherichia coli [10] = experiment: Antimicrobial activity against Escherichia coli K-12 after 18 to 24 hrs by spectrophotometry based broth micro dilution assay; format: functional; conditions: read-out: MIC100; in short: as §3
Staphylococcus aureus [11] = experiment: Antibiofilm activity against drug-resistant pre-formed Staphylococcus aureus biofilms assessed as inhibition of biomass formation at 4 times MIC; format: functional
Staphylococcus aureus [12] = experiment: Induction of cytoplasmic membrane disruption in Staphylococcus aureus SA38 at 7.8 to 62.5 uM measured within 3 mins by diSC3-5 dye-based luminescence spectrophotometric analysis; format: functional, organism-based
Escherichia coli [13] = experiment: Induction of cytoplasmic membrane disruption in Escherichia coli K-12 at 3.9 to 31.2 uM by diSC3-5 dye-based luminescence spectrophotometric analysis; format: functional, organism-based
Staphylococcus aureus [14] = experiment: Induction of cytoplasmic membrane disruption in Staphylococcus aureus SA38 at 31.2 uM measured within 3 mins by diSC3-5 dye-based luminescence spectrophotometric analysis; format: functional, organism-based
Staphylococcus aureus [15] = experiment: Antibiofilm activity against Staphylococcus aureus SA38 assessed as inhibition of biofilm formation at 250 uM after 24 hrs by crystal violet staining based assay relative to control; format: functional; conditions: SA38, 24 h
In short: (§4)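 Overnight culture diluted 1:20 in LB and grown overnight at 37 °C, 150 rpm, in 96-well plates. Compounds added at 250 µM from DMSO stock; controls received equal DMSO. Incubated overnight at 37 °C, 150 rpm. Biofilm on polystyrene quantified by crystal violet staining. Triplicate, three independent experiments.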

Escherichia coli [16] = experiment: Antibiofilm activity against Escherichia coli K-12 assessed as inhibition of biofilm formation at 250 uM after 24 hrs by crystal violet staining based assay relative to control; format: functional; conditions: K-12, 24 h; in short: as §4

| Activity (Lipid bilayer [1]) | Activity (Lipid bilayer [3]) | Activity (Lipid bilayer [5]) | MIC (Staphylococcus aureus [6]) | Activity (Lipid bilayer [7]) | MIC (Pseudomonas aeruginosa) | MIC (Escherichia coli [10]) | Structure (SMILES) | Activity (Lipid bilayer [2]) | Activity (MRC5 [4]) | Activity (Lipid bilayer [8]) | IC50 (MRC5 [9]) | Activity (MRC5 [9]) | inhibition (INH) (Staphylococcus aureus [11]) | Activity (Staphylococcus aureus [12]) | Activity (Escherichia coli [13]) | Activity (Staphylococcus aureus [14]) | inhibition at 250 µM (Staphylococcus aureus [15]) | inhibition at 250 µM (Escherichia coli [16]) |
| --- | --- | --- | --- | --- | --- | --- | --- | --- | --- | --- | --- | --- | --- | --- | --- | --- | --- | --- |
| Active | Dose-dependent effect | Active | 15.6 µM (≈ 9.84 µg/mL) | Dose-dependent effect | 250 µM (≈ 158 µg/mL) | 31.2 µM (≈ 19.7 µg/mL) | N=C(N)NCCNC(=O)c1cccc(-c2cccc(NC(=O)[C@H](Cc3c[nH]c4ccccc34)NC(=O)[C@@H](N)Cc3ccccc3)c2)c1 | Dose-dependent effect | Non-Toxic | inactive | > 300 µM | Dose-dependent effect |  |  |  |  |  |  |
|  |  |  | 15.6 µM (≈ 12.3 µg/mL) |  |  | 7.8 µM (≈ 6.14 µg/mL) | N=C(N)NCCC[C@H](NC(=O)c1cccc(-c2cccc(NC(=O)[C@H](Cc3c[nH]c4ccccc34)NC(=O)[C@@H](N)Cc3ccccc3)c2)c1)C(=O)NCCNC(=N)N |  | Non-Toxic |  | > 300 µM | Dose-dependent effect |  | Active | Active |  |  |  |
|  |  |  | 62.5 µM (≈ 35.6 µg/mL) |  | > 250 µM | > 125 µM | COC(=O)[C@H](CCCNC(=N)N)NC(=O)c1cccc(-c2cccc(NC(=O)[C@@H](N)Cc3c[nH]c4ccccc34)c2)c1 |  | Non-Toxic |  | > 300 µM | Dose-dependent effect |  |  |  |  |  |  |
|  |  |  | 62.5 µM (≈ 30.2 µg/mL) |  | > 250 µM | > 125 µM | N=C(N)NCCNC(=O)c1cccc(-c2cccc(NC(=O)[C@@H](N)Cc3c[nH]c4ccccc34)c2)c1 |  | Non-Toxic |  | > 300 µM | Dose-dependent effect |  |  |  |  | 41% | 39% |
|  |  |  | 62.5 µM (≈ 36.8 µg/mL) |  | 250 µM (≈ 147 µg/mL) | > 125 µM | NCCNC(=O)c1cccc(-c2cccc(NC(=O)[C@H](Cc3c[nH]c4ccccc34)NC(=O)[C@@H](N)Cc3ccccc3)c2)c1 |  |  |  |  |  |  |  |  |  |  |  |
|  |  |  | > 250 µM |  |  | > 125 µM | N=C(N)NCCNC(=O)[C@H](Cc1c[nH]c2ccccc12)NC(=O)[C@@H](N)Cc1ccccc1 |  |  |  |  |  |  |  |  |  |  |  |

Continued, molecule first:

| Structure (SMILES) | Activity (Lipid bilayer [1]) | Activity (Lipid bilayer [3]) | Activity (Lipid bilayer [5]) | MIC (Staphylococcus aureus [6]) | Activity (Lipid bilayer [7]) | MIC (Pseudomonas aeruginosa) | MIC (Escherichia coli [10]) | Activity (Lipid bilayer [2]) | Activity (MRC5 [4]) | Activity (Lipid bilayer [8]) | IC50 (MRC5 [9]) | Activity (MRC5 [9]) | inhibition (INH) (Staphylococcus aureus [11]) | Activity (Staphylococcus aureus [12]) | Activity (Escherichia coli [13]) | Activity (Staphylococcus aureus [14]) | inhibition at 250 µM (Staphylococcus aureus [15]) | inhibition at 250 µM (Escherichia coli [16]) |
| --- | --- | --- | --- | --- | --- | --- | --- | --- | --- | --- | --- | --- | --- | --- | --- | --- | --- | --- |
| CC[C@H](C)[C@H](NC(=O)[C@H](CCCCN)NC(=O)[C@H](CCC(=O)O)NC(=O)[C@H](CCCCN)NC(=O)[C@H](CO)NC(=O)[C@H](CCCCN)NC(=O)[C@H](CCCNC(=N)N)NC(=O)[C@H](Cc1ccccc1)NC(=O)[C@H](Cc1ccccc1)NC(=O)[C@H](CC(=O)O)NC(=O)CNC(=O)[C@H](CC(C)C)NC(=O)[C@@H](N)CC(C)C)C(=O)NCC(=O)N[C@@H](CCCCN)C(=O)N[C@@H](CCC(=O)O)C(=O)N[C@@H](Cc1ccccc1)C(=O)N[C@@H](CCCCN)C(=O)N[C@@H](CCCNC(=N)N)C(=O)N[C@H](C(=O)N[C@H](C(=O)N[C@@H](CCC(N)=O)C(=O)N[C@@H](CCCNC(=N)N)C(=O)N[C@H](C(=O)N[C@@H](CCCCN)C(=O)N[C@@H](CC(=O)O)C(=O)N[C@@H](Cc1ccccc1)C(=O)N[C@@H](CC(C)C)C(=O)N[C@@H](CCCNC(=N)N)C(=O)N[C@@H](CC(N)=O)C(=O)N[C@@H](CC(C)C)C(=O)N[C@H](C(=O)N1CCC[C@H]1C(=O)N[C@@H](CCCNC(=N)N)C(=O)N[C@H](C(=O)N[C@@H](CCC(=O)O)C(=O)N[C@@H](CO)C(=O)O)[C@@H](C)O)C(C)C)[C@@H](C)CC)C(C)C)[C@@H](C)CC [CATHELICIDIN] |  |  |  |  |  |  |  |  |  |  |  |  | 40% |  |  |  |  |  |
| NCCNC(=O)c1cccc(-c2cccc(NC(=O)[C@@H](N)Cc3c[nH]c4ccccc34)c2)c1 |  |  |  | 125 µM (≈ 55.2 µg/mL) |  | > 250 µM | > 125 µM |  |  |  |  |  |  |  |  |  |  |  |
| COC(=O)[C@H](CCCCN)NC(=O)c1cccc(-c2cccc(NC(=O)[C@@H](N)Cc3c[nH]c4ccccc34)c2)c1 |  |  |  | 31.2 µM (≈ 16.9 µg/mL) |  | > 250 µM | > 125 µM |  |  |  |  |  |  |  |  |  |  |  |
| N=C(N)NCCNC(=O)c1cccc(-c2cccc(N)c2)c1 | inactive |  | inactive | 62.5 µM (≈ 18.6 µg/mL) |  | > 250 µM | > 125 µM |  |  |  |  |  |  |  |  |  |  |  |
| N=C(N)NCCNC(=O)[C@H](CCCCN)NC(=O)c1cccc(-c2cccc(NC(=O)[C@H](Cc3c[nH]c4ccccc34)NC(=O)[C@@H](N)Cc3ccccc3)c2)c1 |  |  |  | 31.2 µM (≈ 23.7 µg/mL) |  |  | 15.6 µM (≈ 11.8 µg/mL) |  | Non-Toxic |  | > 300 µM | Dose-dependent effect |  |  |  | Active |  |  |
| NCCCC[C@H](NC(=O)c1cccc(-c2cccc(NC(=O)[C@H](Cc3c[nH]c4ccccc34)NC(=O)[C@@H](N)Cc3ccccc3)c2)c1)C(=O)NCCN | Active | Dose-dependent effect | Active | 31.2 µM (≈ 22.4 µg/mL) | Dose-dependent effect | 250 µM (≈ 179 µg/mL) | 31.2 µM (≈ 22.4 µg/mL) | Dose-dependent effect | Non-Toxic | inactive | > 300 µM | Dose-dependent effect |  |  |  | Active | 30% | 8% |
| COC(=O)[C@H](CCCNC(=N)N)NC(=O)c1cccc(-c2cccc(NC(=O)[C@H](Cc3c[nH]c4ccccc34)NC(=O)[C@@H](N)Cc3ccccc3)c2)c1 | Active | inactive | Active | 31.2 µM (≈ 22.4 µg/mL) | Dose-dependent effect | 250 µM (≈ 179 µg/mL) | 125 µM (≈ 89.6 µg/mL) | Dose-dependent effect | Non-Toxic | inactive | > 300 µM | Dose-dependent effect |  |  |  |  |  |  |
| NCCCC[C@H](NC(=O)c1cccc(-c2cccc(NC(=O)[C@@H](N)Cc3c[nH]c4ccccc34)c2)c1)C(=O)NCCN |  |  |  | 31.2 µM (≈ 17.8 µg/mL) |  | > 250 µM | > 125 µM |  |  |  |  |  |  |  |  |  |  |  |
| COC(=O)[C@H](CCCCN)NC(=O)c1cccc(-c2cccc(NC(=O)[C@H](Cc3c[nH]c4ccccc34)NC(=O)[C@@H](N)Cc3ccccc3)c2)c1 | Active | Dose-dependent effect | Active | 31.2 µM (≈ 21.5 µg/mL) | Dose-dependent effect | 250 µM (≈ 172 µg/mL) | 125 µM (≈ 86.1 µg/mL) | Dose-dependent effect | Non-Toxic | inactive | > 300 µM | Dose-dependent effect |  |  |  |  |  |  |

Source: ChEMBL document CHEMBL4138177, “Design and synthesis of short amphiphilic cationic peptidomimetics based on biphenyl backbone as antibacterial agents” (Eur J Med Chem, 2018)
